Laboratory results: ChEMBL document CHEMBL1165851, “Synthesis and inhibitory evaluation of cyclohexen-2-yl- and cyclohexyl-substituted phenols and quinones to endothelial cell and cancer cells” (Eur J Med Chem, 2010)

Key:
[1] = tested on: A549; test: Antiproliferative activity human A549 cells after 96 hrs by MTT assay
[2] = tested on: HUVEC; test: Antiproliferative activity HUVEC after 96 hrs by MTT assay
[3] = tested on: MCF7; test: Antiproliferative activity human MCF7 cells after 96 hrs by MTT assay
[4] = tested on: Bel-7402; test: Antiproliferative activity human Bel7402 cells after 96 hrs by MTT assay
[5] = Antiproliferative activity human CCC-HPF1 cells after 20 hrs by MTT assay; format: cell-based; settings: ccc-hpf1, 96 h, in the assay text read “96 hrs” for “20 hrs”
Method in brief: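 HUVECs isolated from fresh umbilical cords and used at passages 3–8, grown in EGM-2. A549 and Bel-7402 in RPMI 1640; MCF-7 and ccc-HPF-1 in DMEM; all at 37 °C, 5% CO2. Seeded 1000 (HUVEC, Bel-7402), 1500 (MCF-7, ccc-HPF-1) or 2000 (A549) cells/well and left 20 h. Compound then added from PBS dilutions (final DMSO 0.1%), triplicate, 96 h. Readout MTT viability; IC50/CC50 from viability versus concentration.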

[6] = Homo sapiens, A549, 96 h, read-out: IC50
[7] = Homo sapiens, HUVEC, 96 h, read-out: IC50
[8] = Homo sapiens, MCF7, 96 h, read-out: IC50
[9] = Homo sapiens, Bel-7402, 96 h, read-out: IC50

SMILES | IC50 [1, 6] [µM] | IC50 [3, 8] [µM] | IC50 [4, 9] [µM] | IC50 ([1]; a549) | IC50 ([3]; mcf7) | IC50 ([4]; bel-7402) | IC50 [2, 7] [µM] | CC50 [5] | IC50 ([2]; huvec)
Cc1ccc(C2C=CCCC2)c(O)c1O (stereo not given) | 35.6 | 32.4 | 30 | – | – | – | 27.1 | – | –
CC1=CC(=O)C(C2C=CCCC2)=CC1=O (stereo not given) | 30.9 | ≥ 50 | ≥ 50 | – | – | – | 9.1 | – | –
CC(C)(C)c1cc(O)c(C2CCCCC2)cc1O | 36.3 | ≥ 50 | 30.3 | – | – | – | 7.4 | – | –
Oc1cccc2c1C1CCCCC1O2 (stereo not given) | – | – | – | Not Active | Not Active | Not Active | – | Not Active | Not Active
Oc1ccccc1C1C=CCCC1 (stereo not given) | ≥ 50 | ≥ 50 | ≥ 50 | – | – | – | 31.5 | – | –
Cc1cc(O)c(O)cc1C1C=CCCC1 (stereo not given) | 9.5 | 26.4 | 8.5 | – | – | – | 4.7 | – | –
Oc1cc(C2C=CCCC2)c(O)cc1C1C=CCCC1 (stereo not given) | ≥ 50 | ≥ 50 | ≥ 50 | – | – | – | 2 | – | –
Cc1cc(O)c(O)cc1C1CCCCC1 | 27.7 | 31.1 | 22.7 | – | – | – | 8.3 | – | –
O=C1C=C(C2C=CCCC2)C(=O)C=C1C1C=CCCC1 (stereo not given) | ≥ 50 | ≥ 50 | ≥ 50 | – | – | – | 6.2 | – | –
CC(C)(C)C1=CC(=O)C(C2C=CCCC2)=CC1=O (stereo not given) | ≥ 50 | ≥ 50 | ≥ 50 | – | – | – | 6.8 | – | –
CC(C)(C)c1cc(O)c(O)c(C2C=CCCC2)c1 (stereo not given) | ≥ 50 | ≥ 50 | ≥ 50 | – | – | – | 10 | – | –
Cc1cc(O)c(C2C=CCCC2)c(O)c1 (stereo not given) | – | – | – | Not Active | Not Active | Not Active | – | Not Active | Not Active
CO[C@@H]1[C@H](OC(=O)NC(=O)CCl)CCC2(CO2)[C@H]1[C@@]1(C)O[C@@H]1CC=C(C)C (single isomer, unassigned) [O-CHLOROACETYLCARBAMOYLFUMAGILLOL] | 50 | ≥ 50 | ≥ 50 | – | – | – | 0.0089 | – | –

More lines, main results first:

IC50 [1, 6] [µM] | IC50 [3, 8] [µM] | IC50 [4, 9] [µM] | IC50 ([1]; a549) | IC50 ([3]; mcf7) | IC50 ([4]; bel-7402) | SMILES | IC50 [2, 7] [µM] | CC50 [5] | IC50 ([2]; huvec)
– | – | – | Not Active | Not Active | Not Active | Cc1c(O)ccc(C2C=CCCC2)c1O (stereo not given) | – | Not Active | Not Active
31.8 | 40.2 | 31.2 | – | – | – | O=C1C=C(C2C=CCCC2)C(=O)c2ccccc21 (stereo not given) | 26.7 | – | –
≥ 50 | ≥ 50 | ≥ 50 | – | – | – | Oc1c(C2C=CCCC2)ccc(C2C=CCCC2)c1O (stereo not given) | 28.8 | – | –
34.4 | ≥ 50 | 26.9 | – | – | – | Cc1cc(O)c(O)c(C2C=CCCC2)c1 (stereo not given) | 15.3 | – | –
≥ 50 | ≥ 50 | ≥ 50 | – | – | – | Cc1c(O)c(C2C=CCCC2)cc(C2C=CCCC2)c1O (stereo not given) | 33 | – | –
≥ 50 | ≥ 50 | ≥ 50 | – | – | – | Oc1c(C2C=CCCC2)ccc2ccccc12 (stereo not given) | 22 | – | –
≥ 50 | ≥ 50 | ≥ 50 | – | – | – | CC(C)(C)c1cc(O)c(C2C=CCCC2)cc1O (stereo not given) | 1.4 | – | –
≥ 50 | ≥ 50 | ≥ 50 | – | – | – | CC(C)(C)c1cc2c(cc1O)C1CCCCC1O2 (stereo not given) | 22.4 | – | –
≥ 50 | ≥ 50 | ≥ 50 | – | – | – | CC(C)(C)c1cc(O)cc(C2C=CCCC2)c1O (stereo not given) | 11.6 | – | –
≥ 50 | ≥ 50 | ≥ 50 | – | – | – | Oc1cc(C2CCCCC2)c(O)cc1C1CCCCC1 | 8.2 | – | –
31.9 | ≥ 50 | 31.3 | – | – | – | O=C1C=C(C2CCCCC2)C(=O)C=C1C1CCCCC1 | 7.8 | – | –
≥ 50 | ≥ 50 | ≥ 50 | – | – | – | CC(C)(C)C1=CC(=O)C(C2CCCCC2)=CC1=O | 6 | – | –
– | – | – | Not Active | Not Active | Not Active | Cc1cc(O)c2c(c1)OC1CCCCC21 (stereo not given) | – | Not Active | Not Active
– | – | 0.58 | – | – | – | COc1cccc2c1C(=O)c1c(O)c3c(c(O)c1C2=O)C[C@@](O)(C(=O)CO)C[C@@H]3O[C@H]1C[C@H](N)[C@H](O)[C@H](C)O1 [DOXORUBICIN] | – | – | –
0.0049 | – | – | – | – | – | CC(=O)O[C@H]1C(=O)[C@@]2(C)[C@H]([C@H](OC(=O)c3ccccc3)[C@]3(O)C[C@H](OC(=O)[C@H](O)[C@@H](NC(=O)c4ccccc4)c4ccccc4)C(C)=C1C3(C)C)[C@]1(OC(C)=O)CO[C@@H]1C[C@@H]2O [PACLITAXEL] | – | – | –
